# TRPC4 block: blocks the mouse TRPC4 cation channel; HEK293 TRPC4beta/mu-opioid, DAMGO-evoked Fluo4 calcium flux; active compounds read low; B-score at 10 µM; 300,000 tested, 0.39% active;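 active = B-score over 3 SD under the library average, no early fluorescence shift, positive overall ratio signal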
# Target sequence (Q9QUQ5 whole entry, looked up): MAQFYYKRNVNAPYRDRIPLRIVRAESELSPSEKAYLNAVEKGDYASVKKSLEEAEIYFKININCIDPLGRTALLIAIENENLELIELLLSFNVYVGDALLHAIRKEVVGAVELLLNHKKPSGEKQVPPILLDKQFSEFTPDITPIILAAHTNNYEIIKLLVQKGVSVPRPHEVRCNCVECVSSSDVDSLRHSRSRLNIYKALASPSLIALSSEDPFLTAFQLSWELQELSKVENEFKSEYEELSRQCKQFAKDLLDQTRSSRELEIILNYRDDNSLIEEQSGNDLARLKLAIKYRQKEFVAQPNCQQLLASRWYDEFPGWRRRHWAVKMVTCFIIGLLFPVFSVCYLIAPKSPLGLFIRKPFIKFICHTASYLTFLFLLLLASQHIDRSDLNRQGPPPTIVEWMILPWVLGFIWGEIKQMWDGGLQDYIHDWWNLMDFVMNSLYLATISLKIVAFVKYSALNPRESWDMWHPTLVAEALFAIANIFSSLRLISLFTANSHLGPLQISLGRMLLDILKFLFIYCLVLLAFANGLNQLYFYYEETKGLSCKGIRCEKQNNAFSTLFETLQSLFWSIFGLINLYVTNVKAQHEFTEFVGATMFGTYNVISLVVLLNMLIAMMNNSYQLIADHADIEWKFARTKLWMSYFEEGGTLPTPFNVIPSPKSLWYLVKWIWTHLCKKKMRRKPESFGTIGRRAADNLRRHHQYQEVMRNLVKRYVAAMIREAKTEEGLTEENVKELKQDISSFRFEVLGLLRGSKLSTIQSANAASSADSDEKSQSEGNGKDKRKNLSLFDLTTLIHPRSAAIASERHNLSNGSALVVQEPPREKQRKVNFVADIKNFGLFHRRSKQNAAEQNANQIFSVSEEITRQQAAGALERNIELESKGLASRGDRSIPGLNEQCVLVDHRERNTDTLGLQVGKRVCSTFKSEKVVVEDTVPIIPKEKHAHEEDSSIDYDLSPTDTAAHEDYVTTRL
#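 Assay system: Stable TRPC4beta/mu-opioid receptor HEK293 cells | Reagent: DAMGO in two steps, submaximal then maximal | Compound dosing: Single concentration per test compound | Signal: Fluo4 Ca2+ flux fluorescence | Evaluation: Per-well B score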
# TRPC4 act: TRPC4 (mouse) channel activation | 310,000 tested, 0.49% active | Q9QUQ5 | HEK293 TRPC4beta/mu-opioid, Fluo4 calcium fluorescence; active compounds read high | B-score at 10 µM | AID 2237;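 active = B-score above 5 SD of library B-scores, and initial fluorescence ratio not above library mean plus 5 SD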;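 note: positive B-score marks a calcium rise read as TRPC4 activation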
#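 Material: HEK293 stable line with TRPC4beta plus mu-opioid receptor; technique: Fluo4 calcium-sensitive dye fluorescence, kinetic, 1 Hz baseline; timing: Fluo4 dye loading 45 min at room temperature, 110 s recording; controls: assay buffer as low control, maximal DAMGO as high control; read-out: integrated baseline-normalised fluorescence ratio, converted to per-well B score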
# TRPC4 PAM: TRPC4 (mouse) allosteric potentiation; HEK293 TRPC4beta/mu-opioid, DAMGO EC20, Fluo-4 Ca2+ flux; active compounds read high; AID 2227; B-score at 10 µM; Q9QUQ5; 310,000 tested, 0.42% active;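 active = B-score of calcium response area above 5 SD of library B-scores, with initial fluorescence ratio within 5 SD of library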;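 note: B-score of integrated fluorescence ratio over time as area under calcium response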
# TRPC6 inh: blocks the mouse TRPC6 cation channel; HEK293-TRPC6, membrane potential dye, ACh-evoked depolarization; active compounds read low; B-score at 10 µM; 310,000 tested, 1.1% active; AID 2553;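 active = B-score under library mean minus 3 SD, initial fluorescence not abnormally high, positive integrated signal ratio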;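 note: B-score derived from integrated fluorescence ratio over the kinetic read; more negative B-score means stronger inhibition of depolarization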
# TRPC6 act: activates the mouse TRPC6 cation channel; Q61143; HEK293-TRPC6 membrane potential dye fluorescence; active compounds read high; B-score at 10 µM; 310,000 tested, 0.13% active; AID 2550;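 active = B-score of the integrated fluorescence ratio above library mean plus 3 SD, and starting fluorescence ratio within library mean plus 5 SD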;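 note: higher score means more depolarization so channel activation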
# Numbers without * were called inactive; i = inactive. Compounds with a hit are over-represented: about 2.3% of the library has one in this group of screens.
SMILES,TRPC4 block,TRPC4 act,TRPC4 PAM,TRPC6 inh,TRPC6 act
Cc1sc2ncnc(NCC3(N4CCOCC4)CCCCC3)c2c1C,i,i,i,i,i
N/C(Cc1cccc2ccccc12)=N\OC(=O)Cc1cccs1,i,i,i,i,i
CCCCCCc1c(O)nc(SCC(=O)O)[nH]c1=O,i,i,i,i,i
Cc1ccc2occ(/C=N/NC(=O)[C@@H](N)Cc3ccccc3)c(=O)c2c1,i,i,12*,i,i
OCC1(CCc2ccccc2)CCN(Cc2cc(Cl)ccc2O)CC1,-7*,i,i,i,i
COc1ccccc1N1CCN(C(c2ccccn2)c2nnnn2C2CCCCC2)CC1 (stereo not drawn),i,74*,i,i,i
Cc1nn(-c2ccccc2)c(Cl)c1CN(C(=O)CCl)c1cccc2ccccc12,-7*,i,i,i,i
CCOc1c(Br)cc(CNC2CCCCCCC2)cc1OC,-6*,i,i,i,i
O=C(C1CCCN(Cc2ccncc2)C1)N1CCc2ccccc2C1 (stereo not drawn),i,164*,i,i,i
COCCNC(=O)c1cc2nc(-c3ccc(F)cc3)cc(C(F)(F)F)n2n1,i,i,i,i,i
COc1ccccc1CNC(=O)C1CC2Cn3c(nc4cc(C)c(C)cc43)C2N1C (stereo not drawn),i,i,i,i,i
CN(C)CCN(C(=O)c1ccc2c(c1)CCCC2)c1nc2c(F)cccc2s1,i,i,i,i,i
CCOCCCn1c(=N)c(C(=O)NCc2ccc3c(c2)OCO3)cc2c(=O)n3ccccc3nc21,i,i,i,-5.9*,i
Clc1ccc(SCCCCN2CCOCC2)cc1,i,i,i,i,i
O=C(CSc1ccc(-c2ccc(-n3cccn3)cc2)nn1)Nc1ccccc1F,i,i,i,i,i
c1ccc(CCNc2nc(-c3ccccn3)nc3ccccc23)cc1,-6*,i,i,i,i
Cc1cccc(C(=O)N2CCC(=O)N(C(COCc3cccc(Cl)c3)Cc3ccccc3)CC2)c1 (stereo not drawn),i,45*,i,i,i
c1ccc(N2CCN(c3nc(-c4ccccn4)nc4ccccc34)CC2)cc1,i,i,i,-5.6*,i
Cc1sc2nc(CSc3ccccc3)nc(NCCN(C)C)c2c1C,i,176*,i,i,i
CN1CCN(/N=C/c2ccc(N(c3ccccc3)c3ccccc3)cc2)CC1,i,i,i,i,i
CN(C)CCCN(C(=O)c1ccco1)c1nc2cc3c(cc2s1)OCO3,i,i,i,-7.8*,i
c1ccc(Nc2nc(N3CCOCC3)nc(N3CCOCC3)n2)cc1,i,i,i,i,i
O=C(COc1ccc(Br)cc1Cl)c1ccc[nH]1,-6*,i,i,i,i
Cc1csc2c(N3CCN(C(=S)Nc4ccc(C(F)(F)F)cc4)CC3)ncnc12,i,145*,i,i,i
CC(CC(F)(F)F)N1CCC(n2nccc2NC(=O)CCOc2ccccc2)CC1 (stereo not drawn),i,i,i,i,i
SMILES,TRPC4 block,TRPC4 act,TRPC4 PAM,TRPC6 inh,TRPC6 act
CN(NS(C)(=O)=O)c1c(C#N)c(C(F)(F)F)nn1C,i,i,i,i,i
O=C(CNCC1CCCCC1)Nc1ccc(OC(F)(F)F)cc1,i,43*,i,i,i
COC(=O)CC(NC(=S)NC(=O)c1ccccc1)c1ccc(Br)cc1 (stereo not drawn),i,i,72*,i,i
Cc1ccc(C(=O)NC(=S)NNC(=O)COc2ccccc2C)cc1,i,54*,i,i,i
Cc1cc(C(=O)NCCCN2CCN(c3cc(Cl)ccc3C)CC2)n(-c2ccccc2)n1,-6*,i,i,i,i
Cc1ccc2cc(CN(CCN3CCOCC3)Cc3nnnn3Cc3ccco3)c(=O)[nH]c2c1C,i,i,i,i,i
CC1(c2ccccc2)O[C@@H]2C[C@H]3[C@@H]4CCC5=CC(=O)C=C[C@]5(C)[C@@]4(F)[C@@H](O)C[C@]3(C)[C@]2(C(=O)CO)O1 (stereo partly drawn),i,i,12*,i,i
CN(C)C(CNC(=O)c1ccc(Br)cc1)c1ccco1 (stereo not drawn),i,63*,i,i,i
Cc1sc(N/N=C/c2cc([N+](=O)[O-])ccc2O)nc1-c1ccccc1,i,i,i,i,i
COC(=O)[C@@]12CCCCN1[C@H](c1ccc(-c3ccc(C(C)=O)cc3)cc1)[C@@H]1C(=O)N(C)C(=O)[C@@H]12,i,i,43*,i,i
Oc1[nH]c2ccccc2c1N=NC(=S)NCC1CCCO1 (stereo not drawn),i,i,i,i,i
NN=C1c2cc([N+](=O)[O-])ccc2-c2ccc([N+](=O)[O-])cc21,i,i,18*,i,i
Clc1cccc(OCCN2CCNCC2)c1,i,97*,i,i,i
C#CCn1ccc(O)c(Cc2ccccc2)c1=O,i,i,i,i,i
Cc1nn(-c2ccccc2)c2c1C(=O)N(Cc1ccccc1)C(=O)C(C)(C)C2,i,i,i,i,i
CCC(=O)N(C)CCc1cc2c(c(OC)c1/C=N/NC(=O)c1ccc(Br)cc1)OCO2,-7*,i,i,i,i
OC1(c2ccccc2)CN(c2ccccc2)C2=[N+]1CCS2 (stereo not drawn),-9*,72*,i,i,i
Cc1ccc(N2CCN(c3ccc(NCc4nc5ccccc5n4C)cc3)CC2)cc1,i,122*,i,i,i
O=C(Nc1ccccc1)N1CCCC1c1cccs1 (stereo not drawn),i,i,i,i,i
O=C(NC1CC1)C1=C[C@H](c2csc3ccccc23)C[C@H](OCc2ccc(CO)cc2)O1,i,113*,i,i,i
CCOc1ccc(CSC2=NCCN2)cc1[N+](=O)[O-],i,i,11*,i,i
CCOC(=O)C1(CCOc2ccccc2)CCN(Cc2ccc(OC)c(O)c2)CC1,i,84*,i,i,i
